The target of experiment [1] is T1, P2Y purinoceptor 6 (Rattus norvegicus, UniProt Q63371). Briefly: (§1) Agonist activity at rat P2Y purinoceptor 6 expressed in human 1321N1 cells assessed as increase in intracellular calcium concentration by spectrofluorimetry. In short, it runs like this: (§2)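 1321N1 astrocytoma cells lacking endogenous P2Y receptors, stably transfected with turkey P2Y1, human P2Y2, human P2Y4 or rat P2Y6, grown in DMEM with 5% FBS, penicillin/streptomycin and 500 µg/mL G-418. Fura-2-loaded cell suspensions were exposed at 37 °C in 10 mM Hepes-buffered saline, pH 7.4, with 1 mM CaCl2 and 1 mM MgCl2. Peak [Ca2+]i rise by dual-excitation spectrofluorometry across concentrations; EC50 from curve fits; three experiments on separate days per subtype.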

For experiment [2], the target named is T1, P2Y purinoceptor 6. Described as §1. The gist of the method:
as §2
The source holds these as a separate data set.

For experiment [3], the target named is T2, P2Y purinoceptor 4 (Homo sapiens, UniProt P51582). Put plainly: (§3) Agonist activity at human P2Y purinoceptor 4 expressed in human 1321N1 cells assessed as increase in intracellular calcium concentration by spectrofluorimetry. In short, it runs like this:
(§4)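 1321N1 astrocytoma cells (no endogenous P2Y receptors) stably expressing hP2Y4, grown in DMEM with 5% FBS, penicillin/streptomycin and 500 μg/mL G-418. Fura-2-loaded cell suspensions; compounds applied at various concentrations, 37 °C, 10 mM Hepes-buffered saline pH 7.4 with 1 mM CaCl2/MgCl2. Peak [Ca2+]i rise by dual-excitation fluorometry gives EC50; UTP reference agonist; three experiments on separate days.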

In experiment [4] the target is T2, P2Y purinoceptor 4. The description is as §3. The gist of the method: as §4
The source holds these as a separate data set.

Experiment [5] concerns the target T3, P2Y purinoceptor 1 (Meleagris gallopavo, UniProt P49652). Briefly: (§5) Agonist activity at turkey P2Y purinoceptor 1 expressed in human 1321N1 cells assessed as increase in intracellular calcium concentration by spectrofluorimetry. (In general: A change in cytosolic calcium serves as a functional read-out for many receptors and channels.)
Experiment [6] addresses T3, P2Y purinoceptor 1. Described as §5. The gist of the method: as §2
The source holds these as a separate data set.

In experiment [7] the target is T4, P2Y purinoceptor 2 (Homo sapiens, UniProt P41231). Put plainly: (§6) Agonist activity at human P2Y purinoceptor 2 expressed in human 1321N1 cells assessed as increase in intracellular calcium concentration by spectrofluorimetry. In short, it runs like this:
as §2

For experiment [8], the target named is T4, P2Y purinoceptor 2. Described as §6. The source holds these as a separate data set.

The structures appear in SMILES notation.

T4 sequence (P41231 whole entry): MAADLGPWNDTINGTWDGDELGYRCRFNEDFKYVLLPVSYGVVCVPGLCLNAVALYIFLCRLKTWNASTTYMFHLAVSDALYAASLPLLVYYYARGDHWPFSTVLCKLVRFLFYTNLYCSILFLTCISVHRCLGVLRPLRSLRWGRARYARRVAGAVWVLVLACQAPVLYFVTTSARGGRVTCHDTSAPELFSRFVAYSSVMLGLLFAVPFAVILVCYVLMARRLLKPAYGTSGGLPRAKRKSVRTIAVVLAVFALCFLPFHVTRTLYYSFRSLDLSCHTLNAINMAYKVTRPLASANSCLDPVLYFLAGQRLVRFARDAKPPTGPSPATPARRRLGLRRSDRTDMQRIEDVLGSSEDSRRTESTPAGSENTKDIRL
T1 sequence (Q63371 whole entry): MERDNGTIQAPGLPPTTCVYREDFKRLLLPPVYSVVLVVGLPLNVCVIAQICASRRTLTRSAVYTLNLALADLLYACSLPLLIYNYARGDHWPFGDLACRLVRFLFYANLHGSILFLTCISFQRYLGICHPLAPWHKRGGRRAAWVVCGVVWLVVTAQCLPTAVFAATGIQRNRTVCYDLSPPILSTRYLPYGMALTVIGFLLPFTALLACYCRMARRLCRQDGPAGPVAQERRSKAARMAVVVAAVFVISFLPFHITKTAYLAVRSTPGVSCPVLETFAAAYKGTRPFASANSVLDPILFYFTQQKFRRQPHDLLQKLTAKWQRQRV
T3 sequence (P49652 whole entry): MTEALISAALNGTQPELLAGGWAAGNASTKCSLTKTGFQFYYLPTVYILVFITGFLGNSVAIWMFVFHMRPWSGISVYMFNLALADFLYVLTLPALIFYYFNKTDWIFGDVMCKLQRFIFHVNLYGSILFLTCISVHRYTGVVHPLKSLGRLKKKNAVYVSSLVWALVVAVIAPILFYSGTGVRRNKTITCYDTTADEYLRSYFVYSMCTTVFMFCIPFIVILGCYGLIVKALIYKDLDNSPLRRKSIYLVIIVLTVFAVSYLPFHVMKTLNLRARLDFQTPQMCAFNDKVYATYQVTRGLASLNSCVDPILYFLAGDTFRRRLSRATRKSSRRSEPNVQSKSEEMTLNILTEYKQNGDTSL
T2 sequence (P51582 whole entry): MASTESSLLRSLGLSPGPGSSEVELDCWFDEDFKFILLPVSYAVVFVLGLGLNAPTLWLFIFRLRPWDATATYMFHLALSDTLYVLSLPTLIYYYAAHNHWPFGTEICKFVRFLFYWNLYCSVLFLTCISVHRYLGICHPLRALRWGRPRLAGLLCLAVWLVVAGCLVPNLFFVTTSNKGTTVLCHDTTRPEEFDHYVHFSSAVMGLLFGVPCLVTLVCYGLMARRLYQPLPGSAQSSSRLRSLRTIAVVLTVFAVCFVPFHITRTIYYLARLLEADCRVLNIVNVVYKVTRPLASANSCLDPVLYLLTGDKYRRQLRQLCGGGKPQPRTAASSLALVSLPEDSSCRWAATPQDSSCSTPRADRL

Regarding `BP(=O)(OC[C@H]1O[C@@H](n2ccc(=O)[nH]c2=O)[C@H](O)[C@@H]1O)OP(=O)(O)OP(=O)(O)OC[C@H]1O[C@@H](n2ccc(=O)[nH]c2=O)[C@H](O)[C@@H]1O` (some centres undefined), the EC50 at P2Y purinoceptor 6 [1] and at P2Y purinoceptor 6 [2] was 720 nM each time.

In the case of `BP(=O)(OC[C@H]1O[C@@H](n2ccc(=O)[nH]c2=O)[C@H](O)[C@@H]1O)OP(=O)(O)OP(=O)(O)OP(=O)(O)OC[C@H]1O[C@@H](n2ccc(=O)[nH]c2=O)[C@H](O)[C@@H]1O` (some centres undefined), the EC50 amounted to 36100 nM on P2Y purinoceptor 6 [1], 9400 nM on P2Y purinoceptor 4 [3], 9400 nM at P2Y purinoceptor 4 [4] and 36100 nM at P2Y purinoceptor 6 [2].

As for `BP(=O)(OP(=O)(O)OC[C@H]1O[C@@H](n2cnc3c(N)ncnc32)[C@H](O)[C@@H]1O)OP(=O)(O)OP(=O)(O)OC[C@H]1O[C@@H](n2cnc3c(N)ncnc32)[C@H](O)[C@@H]1O` (some centres undefined), the EC50 at P2Y purinoceptor 1 [5] and at P2Y purinoceptor 1 [6] was 3000 nM each time.

Turning to `BP(=O)(OP(=O)(O)OC[C@H]1O[C@@H](n2cnc3c(N)ncnc32)[C@H](O)[C@@H]1O)OP(=O)(O)OP(=O)(O)OC[C@H]1O[C@@H](n2ccc(=O)[nH]c2=O)[C@H](O)[C@@H]1O` (some centres undefined), the EC50 on P2Y purinoceptor 6 [1] came to 1290 nM; at P2Y purinoceptor 1 [5], 6900 nM; on P2Y purinoceptor 2 [7], 64200 nM; on P2Y purinoceptor 6 [2], 1290 nM.

As for `BP(=O)(OP(=O)(O)OC[C@H]1O[C@@H](n2ccc(=O)[nH]c2=O)[C@H](O)[C@@H]1O)OP(=O)(O)OP(=O)(O)OC[C@H]1O[C@@H](n2cnc3c(N)ncnc32)[C@H](O)[C@@H]1O` (some centres undefined), the EC50 turned out to be 20900 nM on P2Y purinoceptor 6 [1], 500 nM at P2Y purinoceptor 1 [5], 500 nM on P2Y purinoceptor 1 [6] and 20900 nM on P2Y purinoceptor 6 [2].

As for `BP(=O)(OC[C@H]1O[C@@H](n2cnc3c(N)ncnc32)[C@H](O)[C@@H]1O)OP(=O)(O)OP(=O)(O)OC[C@H]1O[C@@H](n2cnc3c(N)ncnc32)[C@H](O)[C@@H]1O` (some centres undefined), the half-maximal effective concentration (EC50) on P2Y purinoceptor 1 [5] and on P2Y purinoceptor 1 [6] was 800 nM each time.

Take `BP(=O)(OC[C@H]1O[C@@H](n2cnc3c(N)ncnc32)[C@H](O)[C@@H]1O)OP(=O)(O)OP(=O)(O)OP(=O)(O)OC[C@H]1O[C@@H](n2cnc3c(N)ncnc32)[C@H](O)[C@@H]1O` (some centres undefined): the half-maximal effective concentration (EC50) on P2Y purinoceptor 1 [5] is 1480 nM; at P2Y purinoceptor 2 [7], 25900 nM; at P2Y purinoceptor 1 [6] it was 1480 nM; at P2Y purinoceptor 2 [8], 25900 nM.

Turning to `BP(=O)(OP(=O)(O)OC[C@H]1O[C@@H](n2ccc(=O)[nH]c2=O)[C@H](O)[C@@H]1O)OP(=O)(O)OP(=O)(O)OC[C@H]1O[C@@H](n2ccc(=O)[nH]c2=O)[C@H](O)[C@@H]1O` (some centres undefined), the concentration giving a half-maximal response (EC50) at P2Y purinoceptor 6 [1] and at P2Y purinoceptor 6 [2] was 1930 nM each time.

Usually EC50 stands for the midpoint of the concentration-response curve.

The record behind these values is BindingDB's records for doi:10.1021/jm2013198 (Bar-Ilan University, 2012).
